Results on one compound are retold here after ChEMBL document CHEMBL1157608, “The discovery of 4-{1-[({2,5-dimethyl-4-[4-(trifluoromethyl)benzyl]-3-thienyl}carbonyl)amino]cyclopropyl}benzoic acid (MK-2894), a potent and selective prostaglandin E2 subtype 4 receptor antagonist” (J Med Chem, 2010).

A short description of series [1]: Volume of distribution at steady state in Sprague-Dawley rat at 20 mg/kg, po and 5 mg/kg, iv. Particulars: in vivo, read-out: Vdss. It counts as ADME, organism-based. The gist of the method:
(§1)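 Overnight-fasted animals dosed po in 0.5% methocel or iv in 60% PEG 200; plasma from serial blood samples stored at -10 °C, protein-precipitated with equal volume acetonitrile/0.1% formic acid, analysed by LC/MS/MS with internal standard against spiked blank-plasma standards; Cmax from po data, half-life from iv data.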

Series [2] in a line: Plasma clearance in C57BL/6 mouse at 20 mg/kg, po and 5 mg/kg, iv. In kind it is ADME, organism-based. The gist of the method:
as §1

Series [3] is described as follows: Cmax in Beagle dog at 5 mg/kg, po. It counts as ADME, organism-based, Canis lupus familiaris. Also on record: dose 5 mg/kg, route oral. Particulars: in vivo. The gist of the method:
as §1

The nature of series [4]: Plasma clearance in Beagle dog at 5 mg/kg, po and 1 mg/kg, iv. In kind it is ADME, organism-based, Canis lupus familiaris. The procedure, abridged: as §1
The next series has as its system Cynomolgus monkey. Nature of the series: Half life bioavailability in cynomolgus monkey at 1 mg/kg, iv. It counts as ADME, organism-based, Macaca fascicularis. Particulars: in vivo. The gist of the method: as §1

Structures are written as SMILES.

Usually Cmax stands for the peak of the concentration-time curve. Turning to `Cc1sc(C)c(C(=O)NC2(c3ccc(C(=O)O)cc3)CC2)c1Cc1ccc(C(F)(F)F)cc1`, the Vd in series [1] stood at 2.6 L/kg. The clearance in series [2] was 23 mL/min/kg; in series [4], 3.2 mL/min/kg. For the same compound, the Cmax in series [3] amounted to 3.3 µM. In the series with Cynomolgus monkey, this compound showed a t1/2 of 19 h.
